Test [1] has as its target T1, Adenosine receptor A1 (Homo sapiens) (UniProt P30542).
T1 sequence (whole entry): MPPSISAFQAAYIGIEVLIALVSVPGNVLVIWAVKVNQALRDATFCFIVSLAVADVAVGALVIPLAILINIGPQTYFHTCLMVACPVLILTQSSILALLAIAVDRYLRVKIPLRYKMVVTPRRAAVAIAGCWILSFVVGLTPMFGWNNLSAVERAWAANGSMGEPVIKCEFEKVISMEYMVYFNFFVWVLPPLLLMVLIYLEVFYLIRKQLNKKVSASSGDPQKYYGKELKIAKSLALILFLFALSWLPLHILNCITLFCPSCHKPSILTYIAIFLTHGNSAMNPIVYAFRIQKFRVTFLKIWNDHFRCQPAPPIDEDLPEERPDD
As to the kind of experiment: Displacement of [3H]DPCPX from human adenosine A1 receptor expressed in CHO cell membranes at 1 uM incubated for 60 mins by scintillation counting method. The following applies: Cell membrane. A general note: Loss of bound radioactivity is the signal in a displacement assay; it reports binding, not function.

The target in the next test is T2, Adenosine receptor A2b (Homo sapiens, UniProt P29275).
T2 sequence (P29275 whole entry): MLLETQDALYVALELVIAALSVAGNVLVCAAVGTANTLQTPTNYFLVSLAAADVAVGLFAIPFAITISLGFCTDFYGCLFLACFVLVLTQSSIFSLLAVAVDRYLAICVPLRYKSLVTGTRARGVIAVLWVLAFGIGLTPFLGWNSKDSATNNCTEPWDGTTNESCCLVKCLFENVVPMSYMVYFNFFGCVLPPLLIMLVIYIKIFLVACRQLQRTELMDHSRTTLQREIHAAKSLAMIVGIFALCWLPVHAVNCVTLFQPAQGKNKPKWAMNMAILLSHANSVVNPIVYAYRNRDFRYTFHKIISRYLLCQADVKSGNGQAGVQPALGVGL
As to the kind of experiment: Displacement of [3H]DPCPX from human adenosine A2B receptor expressed in HEK293 cell membranes incubated for 30 mins by scintillation counting method. Further details: species or system Cell membrane.

Test [2] deals with T3, Adenosine receptor A3 (Homo sapiens) (UniProt P0DMS8).
T3 sequence (whole entry): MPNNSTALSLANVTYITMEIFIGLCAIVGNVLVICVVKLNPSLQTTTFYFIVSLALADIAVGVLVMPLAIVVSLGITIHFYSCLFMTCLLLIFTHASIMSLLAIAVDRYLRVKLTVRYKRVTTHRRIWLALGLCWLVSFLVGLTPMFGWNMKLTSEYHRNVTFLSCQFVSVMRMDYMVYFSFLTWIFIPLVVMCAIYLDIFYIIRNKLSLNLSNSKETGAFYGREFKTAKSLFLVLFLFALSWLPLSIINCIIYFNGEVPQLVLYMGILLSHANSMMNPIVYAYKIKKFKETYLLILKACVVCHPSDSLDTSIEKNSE
As to the kind of experiment: Displacement of [3H]NECA from adenosine A3 receptor expressed in human HeLa cell membranes at 1 uM incubated for 180 mins by scintillation counting method. Particulars: Cell membrane. The method, boiled down:
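hA3AR in HeLa membranes (3 pmol/mg protein) with 10 nM [3H]NECA (KD 8.7 nM); nonspecific binding with 100 μM R-PIA; incubated 180 min at 25 °C, washed, filtered, radioactivity counted.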

In test [3] the target is Adenosine receptor A2a (Homo sapiens) (UniProt P29274). As to the kind of experiment: Displacement of [3H]ZM2421385 from adenosine A2A receptor expressed in human HeLa cell membranes at 1 uM incubated for 30 mins by scintillation counting method. Particulars: Cell membrane.
Chain of Adenosine receptor A2a (Homo sapiens) (P29274 whole entry): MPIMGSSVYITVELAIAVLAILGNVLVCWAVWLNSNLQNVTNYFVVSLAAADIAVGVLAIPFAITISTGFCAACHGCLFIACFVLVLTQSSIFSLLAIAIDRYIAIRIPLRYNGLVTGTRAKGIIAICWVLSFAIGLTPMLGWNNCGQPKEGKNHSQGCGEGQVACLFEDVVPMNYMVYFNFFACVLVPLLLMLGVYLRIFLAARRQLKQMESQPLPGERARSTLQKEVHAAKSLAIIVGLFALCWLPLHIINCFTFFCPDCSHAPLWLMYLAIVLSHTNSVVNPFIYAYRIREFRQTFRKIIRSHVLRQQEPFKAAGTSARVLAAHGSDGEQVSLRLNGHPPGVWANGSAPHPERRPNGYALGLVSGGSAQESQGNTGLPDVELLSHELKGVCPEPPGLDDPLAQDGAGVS
The target in test [4] is T4, Adenosine receptor A2b (Homo sapiens) (UniProt P29275).
T4 sequence (whole entry): T2 sequence (P29275 whole entry)
As to the kind of experiment: Displacement of [3H]DPCPX from human adenosine A2B receptor expressed in HEK293 cell membranes at 1 uM incubated for 30 mins by scintillation counting method. The following applies: Cell membrane.

`CC1=C(C(=O)OCC(C)C)C(c2cccs2)NC(=O)N1` (racemic): the inhibition (as a rule, the relative decrease from the control value, in per cent) was determined as 25% in test [1], 11% in test [2] and 12% in test [3]. Also, at Adenosine receptor A2b, the Ki (commonly the equilibrium dissociation constant of an inhibitor or competing ligand from its target) came to 2130 nM.

Regarding `CC1=C(C(=O)SC(C)C)C(c2ccoc2)NC(=O)N1` (racemic), the inhibition in test [1] amounted to 9%; in test [2] it was 3%; in test [3], 2%. Also, at Adenosine receptor A2b, the Ki was 637 nM.

`CC1=C(c2ncc(C)o2)C(c2ccsc2)NC(=O)N1` (racemic): the inhibition came out at 34% in test [1], 2% in test [2] and 20% in test [3]. Also, the Ki on Adenosine receptor A2b was determined as 1130 nM.

Take `CC1=C(C(=O)OC2CCC2)C(c2ccsc2)NC(=O)N1` (racemic): the inhibition was 40% in test [1], 3% in test [2] and 41% in test [3]. Besides, the Ki at Adenosine receptor A2b came out at 405 nM.

Take `CCCC(=O)C1=C(C)NC(=O)NC1c1ccco1` (racemic): the figures for the inhibition in test [1], in test [2] and in test [3] were 1%, 1% and 6%, respectively. On Adenosine receptor A2b, this molecule yielded a Ki of 807 nM.

In the case of `CC1=C(C(=O)OCC2CC2)C(c2ccsc2)NC(=O)N1` (racemic), the values for the inhibition in test [1], in test [2] and in test [3] were 39%, 3% and 46%, respectively. In addition, the inhibitory constant (Ki) at Adenosine receptor A2b turned out to be 724 nM.

On to `CCCOC(=O)C1=C(C)NC(=O)NC1c1cccs1` (racemic), for which the inhibition in test [1] came to 43%; in test [2], 32%; in test [3], 30%. The same molecule showed a Ki on Adenosine receptor A2b of 1520 nM.

As for `CC1=C(C(=O)OCC2CCC2)C(c2ccco2)NC(=O)N1` (racemic), the inhibition in test [1] is 42%; in test [2] it was 1%; in test [3] it was 22%. Also, at Adenosine receptor A2b, the Ki is 561 nM.

With `CC1=C(C(=O)OC2CCCC2)C(c2ccoc2)NC(=O)N1` (racemic), the inhibition was 6% in test [1], 1% in test [2] and 1% in test [3]. The same molecule registered a Ki at Adenosine receptor A2b of 1010 nM.

With `CC1=C(C(=O)OCc2ccccc2)C(c2ccsc2)NC(=O)N1C` (racemic), the results for the inhibition in test [1], in test [2] and in test [3] were 46%, 14% and 30%, respectively. The same molecule gave a Ki on Adenosine receptor A2b of 4520 nM.

As to `CC1=C(C(=O)OCC2CCC2)C(c2ccsc2)NC(=O)N1` (racemic), the figures for the inhibition in test [1], in test [2] and in test [3] were 48%, 2% and 32%, respectively. Besides, on Adenosine receptor A2b, the affinity corresponds to a Ki of 1040 nM.

Turning to `CC1=C(C(=O)OC2CCC2)C(c2ccoc2)NC(=O)N1` (racemic), the inhibition in test [1] was determined as 20%; in test [2], 1%; in test [3], 32%. The molecule further displayed a Ki at Adenosine receptor A2b of 307 nM.

Take `CC1=C(C(=O)CC(C)C)C(c2ccsc2)NC(=O)N1` (racemic): the inhibition in test [1] came to 37%; in test [2], 14%; in test [3], 19%. The Ki at Adenosine receptor A2b was found to be 1000 nM.

On Adenosine receptor A2b, `CC1=C(C(=O)OC(C)C)C(c2ccsc2)NC(=S)N1` (racemic) displayed a Ki of 315 nM.

Take `CC1=C(C(=O)OC2CCC2)C(c2ccco2)NC(=O)N1` (racemic): the inhibition amounted to 19% in test [1], 1% in test [2] and 41% in test [3]. The molecule further came in with a Ki at Adenosine receptor A2b of 95.1 nM.

For `CCCOC(=O)C1=C(C)NC(=O)NC1c1ccoc1` (racemic), the inhibition in test [1] was found to be 50%; in test [2], 11%; in test [3], 45%. For the same molecule, the affinity at Adenosine receptor A2b corresponds to a Ki of 1190 nM.

On to `CC1=C(C(=O)OCC2CC2)C(c2cccs2)NC(=O)N1` (racemic), for which the inhibition in test [1] is 23%; in test [2] it was 1%; in test [3], 27%. This molecule gave a Ki at Adenosine receptor A2b of 1570 nM.

For `CCCOC(=O)C1=C(C)NC(=O)NC1c1ccsc1` (racemic), the inhibition was found to be 44% in test [1], 6% in test [2] and 48% in test [3]. Further, the Ki at Adenosine receptor A2b was 201 nM.

Consider `CC1=C(C(=O)OCC(C)C)C(c2ccsc2)NC(=O)N1` (racemic), for which the inhibition in test [1] amounted to 56%; in test [2], 21%; in test [3] it was 37%. Further, at Adenosine receptor A2b, the affinity, expressed as Ki, was 1190 nM.

For `CCOC(=O)C1=C(C)NC(=O)N[C@@H]1c1ccsc1`, the inhibition worked out at 10% in test [1], 6% in test [2] and 9% in test [3]. For the same molecule, the Ki at Adenosine receptor A2b is 11.1 nM.

`CC1=C(C(=O)OCc2ccccc2)C(c2cccs2)NC(=O)N1` (racemic): the figures for the inhibition in test [1], in test [2] and in test [3] were 45%, 8% and 30%, respectively. On Adenosine receptor A2b, this molecule returned a Ki of 1920 nM.

For the molecule `CC1=C(C(=O)OCc2ccccc2)C(c2ccco2)NC(=O)N1` (racemic), the inhibition came to 36% in test [1], 3% in test [2] and 26% in test [3]. For the same molecule, the Ki on Adenosine receptor A2b turned out to be 887 nM.

Molecule `CCOC(=O)C1=C(C)N=C(S)NC1c1cccs1` (racemic) had an inhibitory constant (Ki) at Adenosine receptor A2b of 3250 nM. That is a single-digit micromolar value.

For the molecule `CC1=C(C(=O)OCC2CCC2)C(c2cccs2)NC(=O)N1` (racemic), the inhibition in test [1] is 39%; in test [2], 1%; in test [3], 22%. On Adenosine receptor A2b, this molecule gave a Ki of 2840 nM.

For `CCC(C)OC(=O)C1=C(C)NC(=O)NC1c1ccsc1` (racemic), the inhibition in test [4] stood at 39%; in test [1] it was 5%; in test [2] it was 7%; in test [3], 1%.

On to `CC1=C(C(=O)OCC(C)C)C(c2ccoc2)NC(=O)N1C` (racemic), for which the inhibition in test [4] came to 1%; in test [1] it was 4%; in test [2] it was 16%; in test [3], 4%.

As for `CCN(CC)C(=O)C1=C(C)NC(=O)NC1c1ccsc1` (racemic), the inhibition in test [4] was 11%; in test [1], 11%; in test [2], 35%; in test [3], 9%.

Consider `CC1=C(C(=O)OC2CCCCC2)C(c2cccs2)NC(=O)N1` (racemic), for which the inhibition was 3% in test [4], 7% in test [1], 1% in test [2] and 14% in test [3].

Take `CC1=C(C(=O)OC(C)(C)C)C(c2ccsc2)NC(=O)N1C` (racemic): the inhibition in test [4] was determined as 35%; in test [1], 18%; in test [2], 14%; in test [3] it was 1%.

Regarding `CCCC(=O)C1=C(C)NC(=O)NC1c1cccs1` (racemic), the inhibition in test [4] was 9%; in test [1], 2%; in test [2] it was 2%; in test [3] it was 23%.

Take `CC1=C(C(N)=O)C(c2ccsc2)NC(=O)N1` (racemic): the inhibition in test [4] is 1%; in test [1] it was 2%; in test [2], 1%; in test [3], 18%.

Turning to `CC1=C(C(=O)OCc2ccccc2)C(c2ccsc2)NC(=S)N1` (racemic), the inhibition in test [4] came to 10%; in test [1] it was 3%; in test [2] it was 2%; in test [3], 16%.

With `CCCOC(=O)C1=C(C)NC(=S)NC1c1ccsc1` (racemic), the inhibition in test [4] was found to be 26%; in test [1], 5%; in test [2], 1%; in test [3], 1%.

As to `CCCOC(=O)C1=C(C)N(C)C(=O)NC1c1ccco1` (racemic), the inhibition in test [4] was determined as 23%; in test [1], 3%; in test [2] it was 8%; in test [3] it was 2%.

Regarding `CCSC(=O)C1=C(C)NC(=O)NC1c1ccoc1` (racemic), the inhibition was 1% in test [4], 3% in test [1], 1% in test [2] and 1% in test [3].

Consider `CC1=C(C(=O)OCC(C)C)C(c2cccs2)NC(=O)N1C` (racemic), for which the inhibition in test [4] worked out at 2%; in test [1], 9%; in test [2], 5%; in test [3], 1%.

(Values after ChEMBL document CHEMBL4765483 (J Med Chem, 2021).)
